Data set [1] has as its target T1, Phospholipase C (Bacillus cereus, UniProt P09598).
T1 sequence (P09598 whole entry): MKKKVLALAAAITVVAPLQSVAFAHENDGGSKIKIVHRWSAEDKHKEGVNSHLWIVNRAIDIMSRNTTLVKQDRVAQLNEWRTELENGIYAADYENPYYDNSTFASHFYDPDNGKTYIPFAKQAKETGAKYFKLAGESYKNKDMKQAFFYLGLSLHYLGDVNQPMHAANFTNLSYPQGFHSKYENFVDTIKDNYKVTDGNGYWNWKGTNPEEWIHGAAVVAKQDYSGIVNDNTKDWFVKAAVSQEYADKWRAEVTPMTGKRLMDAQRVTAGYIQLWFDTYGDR
Put plainly: Inhibition of Bacillus cereus phosphatidylcholine preferred phospholipase C after 100 seconds. A digest of the protocol: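 Bacillus cereus PC-PLC activity measured by a coupled read-out: phosphorylcholine released by the enzyme is hydrolysed by alkaline phosphatase, and the freed phosphate ions are quantified. Substrate was 1,2-di-n-hexanoyl-sn-glycero-3-phosphocholine at 2 mM final, below its CMC of 11.1 mM. Compound CMC values were determined so the assay ran under non-micellar conditions.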

Data set [2] is described as follows: Critical micelle concentration of the compound. The format is physicochemical.
Data set [3] is described as follows: Cytotoxicity against human A549 cells after 24 hrs by MTT assay. Particulars: read-out: LD50. The format is cell-based.
For data set [4], the target named is T1, Phospholipase C. Put plainly: Mixed-type inhibition of Bacillus cereus phosphatidylcholine preferred phospholipase C by Dixon plot analysis.
The target in data set [5] is T1, Phospholipase C. Put plainly: Non-competitive inhibition of Bacillus cereus phosphatidylcholine preferred phospholipase C by Dixon plot analysis.
The target of data set [6] is T1, Phospholipase C. Put plainly: Uncompetitive inhibition of Bacillus cereus phosphatidylcholine preferred phospholipase C by Dixon plot analysis.
Data set [7] addresses T2, Phospholipase C (Bacillus cereus) (UniProt P09598).
T2 sequence (whole entry): T1 sequence (P09598 whole entry)
Put plainly: Irreversible inhibition of Bacillus cereus phosphatidylcholine preferred phospholipase C assessed as residual activity after 10 mins.

The IC50 is the concentration that gives 50% inhibition. Low values mean inhibition by little substance, high ones a need for much substance. A word on the Ki: it is the equilibrium dissociation constant of an inhibitor or competing ligand from its target. Low values mean tighter binding, high ones weaker binding.

The molecule `CCCCCCCCCCC(N)C(=O)N(CCCN(C)C)OCc1ccccc1.Cl.Cl` (centres undefined) came in with an IC50 on Phospholipase C [1] of 32 µM. The same molecule gave a CMC in data set [2] of 8 µM. Besides, in data set [3], the CC50 at 24 h came to 7 µM.
Turning to `CCCCCCCCCCC(N)C(=O)N(O)CCC[N+](C)(C)C.Cl.[Cl-]` (centres undefined), on Phospholipase C [1], the IC50 came to 58 µM. For the same molecule, the CMC in data set [2] was 97 µM. In addition, on Phospholipase C [4], the Ki is 26 µM. Also, the CC50 at 24 h in data set [3] was above 100 µM.
On to `CCCCCCCCCCCCCCC(N)C(=O)N(O)CC[N+](C)(C)C.Cl.[Cl-]` (centres undefined), for which it took 2 µM to reach half-maximal inhibition at Phospholipase C [1] (IC50). Besides, the CMC in data set [2] stood at 120 µM. In addition, the CC50 at 24 h in data set [3] was determined as 100 µM.
The corresponding values for `CCCCCCC(N)C(=O)N(CC[N+](C)(C)C)OCc1ccccc1.Cl.[Cl-]` (centres undefined) are above 500 µM, above 500 µM and above 100 µM.
In turn, `CCCCCCCCCCCCCCCCCCC(NC(=O)OC(C)(C)C)C(=O)N(CC[N+](C)(C)C)OCc1ccccc1.[I-]` (centres undefined) gave a CMC in data set [2] of 75 µM. The CC50 at 24 h in data set [3] came to 25.1 µM.
At Phospholipase C [1], `CCCCCCCCCCC(N)C(=O)N(CC[N+](C)(C)C)OCc1ccccc1.Cl.[Cl-]` (centres undefined) yielded an IC50 of 10 µM. The CMC in data set [2] was above 500 µM. Further, in data set [3], the CC50 at 24 h was determined as 76.1 µM.
For `CCCCCCCCCCC(N)C(=O)N(O)CCCN(C)C.Cl.Cl` (centres undefined) the same measures were 100 µM, 79 µM and 40 µM.
`CCCCCCCCCCCCCCCCCCC(N)C(=O)N(CC[N+](C)(C)C)OCc1ccccc1.Cl.[Cl-]` (centres undefined): inhibition against Phospholipase C [1] was half-maximal at 4 µM (IC50). Besides, the CMC in data set [2] came out at 10 µM. Moreover, the CC50 at 24 h in data set [3] is 29 µM.
Regarding `CCCCCCCCCCC(NC(=O)OC(C)(C)C)C(=O)N(CCC[N+](C)(C)C)OCc1ccccc1.[I-]` (centres undefined), the CMC in data set [2] was found to be 40 µM. The molecule also showed a Ki on Phospholipase C [4] of 2.5 µM. Besides, the CC50 at 24 h in data set [3] was 17 µM.
As to `CCCCCCC(N)C(=O)N(O)CC[N+](C)(C)C.Cl.[Cl-]` (centres undefined), 500 µM corresponded to half-maximal inhibition against Phospholipase C [1] (IC50). The molecule further gave a CMC in data set [2] above 500 µM. In data set [3], the CC50 at 24 h was above 100 µM.
For `CCCCCCC(N)C(=O)N(O)CCC[N+](C)(C)C.Cl.[Cl-]` (centres undefined) the same measures were above 500 µM, above 500 µM and above 100 µM.
The corresponding values for `CCCCCCCCCCC(NC(=O)OC(C)(C)C)C(=O)N(CC[N+](C)(C)C)OCc1ccccc1.[I-]` (centres undefined) are 5 µM, above 500 µM and 28.2 µM.
For `CCCCCCC(NC(=O)OC(C)(C)C)C(=O)N(CCCN(C)C)OCc1ccccc1` (centres undefined) the same measures were 77 µM, 75 µM and 21 µM.
In the case of `CCCCCCCCCCCCCCCCCCC(N)C(=O)N(O)CC[N+](C)(C)C.Cl.[Cl-]` (centres undefined), the IC50 at Phospholipase C [1] is 4 µM. Moreover, the CMC in data set [2] was 50 µM. For the same molecule, the CC50 at 24 h in data set [3] is 52.7 µM.
`CCCCCCCCCCC(NC(=O)OC(C)(C)C)C(=O)N(CCCN(C)C)OCc1ccccc1` (centres undefined): at Phospholipase C [1], the IC50 stood at 8 µM. The molecule also came in with a CMC in data set [2] of 10 µM. Besides, the affinity on Phospholipase C [5] corresponds to a Ki of 2.5 µM. Besides, the CC50 at 24 h in data set [3] is 6 µM.
Turning to `CCCCCCC(N)C(=O)N(O)CCCN(C)C.Cl.Cl` (centres undefined), on Phospholipase C [1], the IC50 is above 500 µM. In data set [2], this molecule had a CMC above 500 µM. For the same molecule, the CC50 at 24 h in data set [3] is above 100 µM.
In turn, `CCCCCCC(NC(=O)OC(C)(C)C)C(=O)N(CCC[N+](C)(C)C)OCc1ccccc1.[I-]` (centres undefined) returned a 50% inhibitory concentration (IC50) on Phospholipase C [1] of 78 µM. In data set [2], this molecule showed a CMC of 221 µM. Besides, in data set [3], the CC50 at 24 h was above 100 µM.
`CCCCCCC(NC(=O)OC(C)(C)C)C(=O)N(CC[N+](C)(C)C)OCc1ccccc1.[I-]` (centres undefined) registered an IC50 against Phospholipase C [1] of 56 µM. For the same molecule, the CMC in data set [2] is above 500 µM. Further, the CC50 at 24 h in data set [3] was above 100 µM.
The corresponding values for `CCCCCCC(N)C(=O)N(CCCN(C)C)OCc1ccccc1.Cl.Cl` (centres undefined) are above 500 µM, 158 µM and above 100 µM.
On to `CCCCCCCCCCC(N)C(=O)N(O)CC[N+](C)(C)C.Cl.[Cl-]` (centres undefined), for which the IC50 at Phospholipase C [1] is 40 µM. The CMC in data set [2] is above 500 µM. In addition, the affinity at Phospholipase C [6] corresponds to a Ki of 12 µM. Besides, in data set [3], the CC50 at 24 h was above 100 µM.
`CCCCCCCCCCCCCCC(N)C(=O)N(CC[N+](C)(C)C)OCc1ccccc1.Cl.[Cl-]` (centres undefined): the IC50 against Phospholipase C [1] turned out to be 4 µM. In data set [2], this molecule registered a CMC of 90 µM. Moreover, the CC50 at 24 h in data set [3] is 75.3 µM.
For the molecule `CCCCCCCCCCCCCCC(NC(=O)OC(C)(C)C)C(=O)N(CC[N+](C)(C)C)OCc1ccccc1.[I-]` (centres undefined), the CMC in data set [2] was above 500 µM. The CC50 at 24 h in data set [3] came out at 27.6 µM. Also, the Activity in data set [7] worked out at 100%.
Regarding `CCCCCCC(N)C(=O)N(CCC[N+](C)(C)C)OCc1ccccc1.Cl.[Cl-]` (centres undefined), at Phospholipase C [1], the IC50 is 100 µM. In addition, the CMC in data set [2] turned out to be 210 µM. In data set [3], the CC50 at 24 h was above 100 µM.
The corresponding values for `CCCCCCCCCCC(N)C(=O)N(CCC[N+](C)(C)C)OCc1ccccc1.Cl.[Cl-]` (centres undefined) are 50 µM, 141 µM and 43.4 µM.

The values above are taken from ChEMBL document CHEMBL1287788, “2-aminohydroxamic acid derivatives as inhibitors of Bacillus cereus phosphatidylcholine preferred phospholipase C PC-PLC(Bc)” (Bioorg Med Chem, 2010).
